Source: ChEMBL document CHEMBL4808225, “Discovery and Characterization of Selective and Ligand-Efficient DYRK Inhibitors” (J Med Chem, 2021)
Values after ≈ are worked out from the molar mass of the structure shown.

Assays:
[1] = Metabolic stability in human liver microsomes; type: ADME, Microsome; settings: read-out: Stabilty
[2] = Metabolic stability in rat liver microsomes; type: ADME, Microsome; settings: read-out: Stabilty
[3] = Thermodynamic solubility of the compound at pH 6.8; type: physicochemical; settings: buffer, read-out: Therm_solubility
Procedure, shortened: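 Thermodynamic solubility measured at pH 6.8 in a single experiment, reported in […].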

[4] = target: Dual specificity tyrosine-phosphorylation-regulated kinase 1B (Homo sapiens) (UniProt Q9Y463); experiment: Inhibition of wild-type human full length DYRK1B (M1 to S629 residues) expressed in bacterial expression system assessed as remaining activity at 1 uM by Kinomescan method relative to control
Sequence of Dual specificity tyrosine-phosphorylation-regulated kinase 1B (Homo sapiens) (Q9Y463 whole entry, looked up, the tested form may be a part): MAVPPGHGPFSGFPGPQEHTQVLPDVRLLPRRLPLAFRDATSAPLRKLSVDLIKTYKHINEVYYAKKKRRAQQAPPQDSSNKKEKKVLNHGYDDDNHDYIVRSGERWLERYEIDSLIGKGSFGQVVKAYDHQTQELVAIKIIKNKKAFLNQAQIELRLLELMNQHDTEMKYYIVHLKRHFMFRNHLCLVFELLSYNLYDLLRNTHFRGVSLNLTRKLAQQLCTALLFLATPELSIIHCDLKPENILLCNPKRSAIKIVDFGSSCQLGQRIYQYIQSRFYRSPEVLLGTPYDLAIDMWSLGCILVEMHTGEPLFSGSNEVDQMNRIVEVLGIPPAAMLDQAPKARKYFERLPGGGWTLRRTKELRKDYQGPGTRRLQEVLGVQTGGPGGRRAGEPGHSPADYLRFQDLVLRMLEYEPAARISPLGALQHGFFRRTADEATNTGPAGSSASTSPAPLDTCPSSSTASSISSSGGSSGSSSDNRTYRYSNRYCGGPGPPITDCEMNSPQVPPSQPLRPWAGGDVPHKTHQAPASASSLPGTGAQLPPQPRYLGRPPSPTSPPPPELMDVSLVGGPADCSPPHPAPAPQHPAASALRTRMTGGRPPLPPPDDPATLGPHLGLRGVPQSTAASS
Procedure, shortened: (§1)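 KINOMEscan competition binding panel run with inhibitor at 1 μM; read-out is remaining kinase activity (percent of control).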

[5] = target: Glycogen synthase kinase-3 beta (Homo sapiens) (UniProt P49841); experiment: Inhibition of wild-type human full length GSK3B (M1 to T433 residues) expressed in mammalian expression system assessed as remaining activity at 1 uM by Kinomescan method relative to control; procedure, shortened: as §1
Sequence of Glycogen synthase kinase-3 beta (Homo sapiens) (P49841 whole entry, looked up, the tested form may be a part): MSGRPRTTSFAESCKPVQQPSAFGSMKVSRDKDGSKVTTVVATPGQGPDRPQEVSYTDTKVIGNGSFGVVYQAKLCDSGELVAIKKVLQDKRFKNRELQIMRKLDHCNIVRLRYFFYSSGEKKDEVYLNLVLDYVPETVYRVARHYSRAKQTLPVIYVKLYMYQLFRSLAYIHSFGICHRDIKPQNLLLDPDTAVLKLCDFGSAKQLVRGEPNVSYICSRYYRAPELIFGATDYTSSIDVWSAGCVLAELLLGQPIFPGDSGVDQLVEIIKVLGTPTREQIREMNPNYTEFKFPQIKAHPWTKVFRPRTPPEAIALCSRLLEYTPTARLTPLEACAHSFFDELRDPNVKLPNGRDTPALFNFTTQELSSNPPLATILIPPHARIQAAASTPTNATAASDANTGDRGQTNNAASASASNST

[6] = target: Dual specificity protein kinase CLK4 (Homo sapiens, UniProt Q9HAZ1); experiment: Binding affinity to wild-type human partial length CLK4 (R135 to K481 residues) expressed in bacterial expression system measured after 1 hr by competitive binding assay
[7] = target: Dual specificity protein kinase CLK1 (Homo sapiens, UniProt P49759); experiment: Binding affinity to wild-type human full length CLK1 (M1 to I484 residues) expressed in bacterial expression system measured after 1 hr by competitive binding assay
Sequence of Dual specificity protein kinase CLK1 (P49759 whole entry, the tested form may be a part): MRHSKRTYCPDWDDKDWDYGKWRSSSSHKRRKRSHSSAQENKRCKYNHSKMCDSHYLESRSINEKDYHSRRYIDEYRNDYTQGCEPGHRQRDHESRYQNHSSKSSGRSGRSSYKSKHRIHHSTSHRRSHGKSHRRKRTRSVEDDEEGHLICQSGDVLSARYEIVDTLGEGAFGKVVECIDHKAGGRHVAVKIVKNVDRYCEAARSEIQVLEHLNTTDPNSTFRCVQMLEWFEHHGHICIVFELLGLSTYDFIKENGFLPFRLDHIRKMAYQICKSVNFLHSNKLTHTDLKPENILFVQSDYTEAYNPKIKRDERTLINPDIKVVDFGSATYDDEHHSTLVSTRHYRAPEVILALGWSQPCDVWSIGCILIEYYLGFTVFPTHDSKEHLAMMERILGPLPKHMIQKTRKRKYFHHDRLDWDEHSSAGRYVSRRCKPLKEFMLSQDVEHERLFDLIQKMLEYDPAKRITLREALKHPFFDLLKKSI

[8] = target: Homeodomain-interacting protein kinase 2 (Homo sapiens, UniProt Q9H2X6); experiment: Binding affinity to wild-type human partial length HIPK2 (M153 to S564 residues) expressed in mammalian expression system measured after 1 hr by competitive binding assay
Sequence of Homeodomain-interacting protein kinase 2 (Q9H2X6 whole entry, the tested form may be a part): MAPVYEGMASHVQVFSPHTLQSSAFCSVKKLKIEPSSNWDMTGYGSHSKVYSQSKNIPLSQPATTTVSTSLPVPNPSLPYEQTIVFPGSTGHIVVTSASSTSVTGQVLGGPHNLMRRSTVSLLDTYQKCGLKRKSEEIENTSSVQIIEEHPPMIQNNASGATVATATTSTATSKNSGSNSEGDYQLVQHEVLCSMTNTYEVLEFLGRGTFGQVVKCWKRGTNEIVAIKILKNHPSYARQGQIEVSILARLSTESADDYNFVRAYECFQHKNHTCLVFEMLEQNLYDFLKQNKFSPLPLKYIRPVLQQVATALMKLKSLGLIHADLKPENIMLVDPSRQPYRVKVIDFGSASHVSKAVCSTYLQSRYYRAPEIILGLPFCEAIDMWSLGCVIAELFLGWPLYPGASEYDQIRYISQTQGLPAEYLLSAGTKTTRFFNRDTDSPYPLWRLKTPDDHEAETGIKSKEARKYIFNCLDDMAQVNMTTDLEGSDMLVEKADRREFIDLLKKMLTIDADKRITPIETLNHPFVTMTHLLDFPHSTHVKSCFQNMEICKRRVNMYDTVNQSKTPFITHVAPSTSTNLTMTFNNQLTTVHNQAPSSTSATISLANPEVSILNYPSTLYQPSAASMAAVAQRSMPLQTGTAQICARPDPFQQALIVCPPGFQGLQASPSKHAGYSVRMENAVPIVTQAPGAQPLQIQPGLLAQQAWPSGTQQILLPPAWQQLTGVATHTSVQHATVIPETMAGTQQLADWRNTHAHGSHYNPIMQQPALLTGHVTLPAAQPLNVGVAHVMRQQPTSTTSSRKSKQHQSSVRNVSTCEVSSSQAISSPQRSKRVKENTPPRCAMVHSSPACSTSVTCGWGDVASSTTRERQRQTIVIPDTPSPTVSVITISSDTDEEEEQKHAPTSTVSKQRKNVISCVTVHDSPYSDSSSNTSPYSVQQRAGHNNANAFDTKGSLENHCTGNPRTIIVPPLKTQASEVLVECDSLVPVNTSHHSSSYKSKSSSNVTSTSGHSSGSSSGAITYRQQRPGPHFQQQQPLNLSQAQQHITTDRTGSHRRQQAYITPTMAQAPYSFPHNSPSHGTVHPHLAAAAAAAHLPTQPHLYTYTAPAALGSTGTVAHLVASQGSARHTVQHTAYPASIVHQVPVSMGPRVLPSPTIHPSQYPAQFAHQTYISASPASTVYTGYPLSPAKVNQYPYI

[9] = target: MAP kinase-interacting serine/threonine-protein kinase 2 (Homo sapiens, UniProt Q9HBH9); experiment: Binding affinity to wild-type human partial length MKNK2 (G63 to S388 residues) expressed in mammalian expression system measured after 1 hr by competitive binding assay
[10] = target: T1, Tyrosine-protein kinase JAK3 (Homo sapiens, UniProt P52333); experiment: Binding affinity to wild-type human partial length JAK3 JH1 catalytic domain (I781 to S1124 residues) expressed in mammalian expression system measured after 1 hr by competitive binding assay
T1 sequence (P52333 whole entry): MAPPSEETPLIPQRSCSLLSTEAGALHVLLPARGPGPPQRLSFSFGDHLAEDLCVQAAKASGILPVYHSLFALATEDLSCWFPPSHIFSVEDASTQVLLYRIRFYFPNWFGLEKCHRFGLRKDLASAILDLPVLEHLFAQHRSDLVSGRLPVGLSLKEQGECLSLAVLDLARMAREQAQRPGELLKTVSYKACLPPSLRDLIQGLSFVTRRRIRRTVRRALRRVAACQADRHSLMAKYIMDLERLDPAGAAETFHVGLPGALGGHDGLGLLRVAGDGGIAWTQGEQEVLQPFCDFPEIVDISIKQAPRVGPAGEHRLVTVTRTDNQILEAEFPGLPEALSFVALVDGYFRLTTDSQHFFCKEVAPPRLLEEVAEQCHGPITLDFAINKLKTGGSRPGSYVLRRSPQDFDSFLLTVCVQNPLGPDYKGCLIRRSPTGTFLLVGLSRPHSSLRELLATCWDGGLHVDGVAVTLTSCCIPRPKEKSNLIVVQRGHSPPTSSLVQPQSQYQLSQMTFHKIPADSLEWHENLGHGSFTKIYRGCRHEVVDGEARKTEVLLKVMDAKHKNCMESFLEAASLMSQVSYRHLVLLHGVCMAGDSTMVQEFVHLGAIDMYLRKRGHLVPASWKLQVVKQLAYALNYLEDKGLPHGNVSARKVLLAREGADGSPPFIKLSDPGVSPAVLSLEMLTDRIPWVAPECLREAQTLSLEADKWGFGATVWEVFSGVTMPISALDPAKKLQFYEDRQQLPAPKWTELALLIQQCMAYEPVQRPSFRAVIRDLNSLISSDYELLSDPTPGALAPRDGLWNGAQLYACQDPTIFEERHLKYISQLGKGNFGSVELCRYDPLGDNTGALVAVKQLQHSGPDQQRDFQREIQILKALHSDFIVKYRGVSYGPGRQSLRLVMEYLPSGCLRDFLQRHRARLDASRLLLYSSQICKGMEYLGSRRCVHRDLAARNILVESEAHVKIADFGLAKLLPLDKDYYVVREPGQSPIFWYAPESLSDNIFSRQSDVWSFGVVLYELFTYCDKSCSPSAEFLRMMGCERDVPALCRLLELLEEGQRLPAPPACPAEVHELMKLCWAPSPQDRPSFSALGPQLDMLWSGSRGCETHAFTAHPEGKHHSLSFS

[11] = target: Serine/threonine-protein kinase WNK2 (Homo sapiens, UniProt Q9Y3S1); experiment: Binding affinity to wild-type human partial length WNK2 (V47 to D482 residues) expressed in mammalian expression system measured after 1 hr by competitive binding assay
Sequence of Serine/threonine-protein kinase WNK2 (Q9Y3S1 whole entry, the tested form may be a part): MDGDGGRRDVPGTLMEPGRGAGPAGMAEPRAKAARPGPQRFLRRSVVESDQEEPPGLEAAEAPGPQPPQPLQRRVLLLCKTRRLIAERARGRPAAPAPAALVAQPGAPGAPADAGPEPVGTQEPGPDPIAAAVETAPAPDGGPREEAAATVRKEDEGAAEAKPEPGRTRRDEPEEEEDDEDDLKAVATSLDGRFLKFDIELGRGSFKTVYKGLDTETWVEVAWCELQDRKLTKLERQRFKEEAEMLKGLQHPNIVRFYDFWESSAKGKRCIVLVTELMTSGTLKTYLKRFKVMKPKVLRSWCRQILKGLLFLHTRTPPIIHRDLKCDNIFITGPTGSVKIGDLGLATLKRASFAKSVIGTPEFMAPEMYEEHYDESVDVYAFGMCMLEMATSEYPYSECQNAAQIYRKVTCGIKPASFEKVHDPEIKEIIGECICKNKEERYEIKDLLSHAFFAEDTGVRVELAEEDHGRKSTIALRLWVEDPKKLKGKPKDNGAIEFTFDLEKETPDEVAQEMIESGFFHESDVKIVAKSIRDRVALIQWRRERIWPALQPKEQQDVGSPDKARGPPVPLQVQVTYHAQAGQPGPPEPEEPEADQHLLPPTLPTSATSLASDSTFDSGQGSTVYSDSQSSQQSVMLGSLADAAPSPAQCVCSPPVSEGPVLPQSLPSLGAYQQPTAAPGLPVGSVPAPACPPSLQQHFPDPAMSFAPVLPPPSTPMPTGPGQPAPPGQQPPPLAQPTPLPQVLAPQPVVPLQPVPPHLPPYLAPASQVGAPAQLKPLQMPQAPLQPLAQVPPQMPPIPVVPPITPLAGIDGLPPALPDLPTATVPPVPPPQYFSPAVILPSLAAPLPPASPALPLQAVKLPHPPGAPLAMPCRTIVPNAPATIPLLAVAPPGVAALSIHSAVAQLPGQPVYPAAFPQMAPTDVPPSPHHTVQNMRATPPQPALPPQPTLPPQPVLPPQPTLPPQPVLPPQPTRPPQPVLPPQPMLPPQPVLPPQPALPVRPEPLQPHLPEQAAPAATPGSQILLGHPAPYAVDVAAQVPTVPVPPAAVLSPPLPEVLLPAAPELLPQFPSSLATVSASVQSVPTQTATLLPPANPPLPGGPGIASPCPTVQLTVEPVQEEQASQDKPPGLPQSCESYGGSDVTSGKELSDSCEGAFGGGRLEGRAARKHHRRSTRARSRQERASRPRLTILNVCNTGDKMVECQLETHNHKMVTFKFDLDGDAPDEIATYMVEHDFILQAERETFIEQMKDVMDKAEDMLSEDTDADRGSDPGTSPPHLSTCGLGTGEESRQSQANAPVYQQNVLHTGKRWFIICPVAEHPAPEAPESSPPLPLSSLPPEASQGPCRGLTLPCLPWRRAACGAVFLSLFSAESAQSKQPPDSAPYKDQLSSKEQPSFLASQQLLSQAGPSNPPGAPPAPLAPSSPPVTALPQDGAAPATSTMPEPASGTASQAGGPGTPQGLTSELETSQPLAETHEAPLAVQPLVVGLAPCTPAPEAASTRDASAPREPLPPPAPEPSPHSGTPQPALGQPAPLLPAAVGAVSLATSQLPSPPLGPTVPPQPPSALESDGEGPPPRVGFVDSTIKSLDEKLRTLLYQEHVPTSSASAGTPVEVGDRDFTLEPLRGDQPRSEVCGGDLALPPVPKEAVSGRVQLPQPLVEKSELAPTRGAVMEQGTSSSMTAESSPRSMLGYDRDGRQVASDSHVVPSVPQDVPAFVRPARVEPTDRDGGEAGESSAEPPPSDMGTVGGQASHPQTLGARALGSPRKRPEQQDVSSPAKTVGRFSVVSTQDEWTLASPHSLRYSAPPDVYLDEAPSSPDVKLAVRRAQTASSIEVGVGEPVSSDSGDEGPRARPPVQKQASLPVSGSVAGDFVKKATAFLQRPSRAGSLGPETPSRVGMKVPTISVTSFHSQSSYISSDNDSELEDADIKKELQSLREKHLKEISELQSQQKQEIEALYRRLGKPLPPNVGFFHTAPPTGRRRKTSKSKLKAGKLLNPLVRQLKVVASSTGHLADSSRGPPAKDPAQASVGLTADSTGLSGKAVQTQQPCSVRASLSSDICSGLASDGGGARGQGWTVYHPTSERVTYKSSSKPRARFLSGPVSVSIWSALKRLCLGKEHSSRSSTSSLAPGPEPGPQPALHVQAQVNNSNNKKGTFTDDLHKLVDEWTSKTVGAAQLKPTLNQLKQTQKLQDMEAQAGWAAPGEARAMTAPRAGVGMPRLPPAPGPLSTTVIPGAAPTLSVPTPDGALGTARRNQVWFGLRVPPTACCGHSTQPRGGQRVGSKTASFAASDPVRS

[12] = Half life in Sprague-Dawley rat at 1 mg/kg, iv; type: ADME, organism-based; settings: in vivo
Procedure, shortened: (§2)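 Single intravenous dose of 1 mg/kg given to fed Sprague–Dawley rats (n = 3); plasma and brain samples collected for pharmacokinetic parameters, with total brain:plasma ratio computed.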

[13] = Tmax in Sprague-Dawley rat at 1 mg/kg, iv; type: ADME, organism-based; settings: in vivo; procedure, shortened: as §2
[14] = Cmax in Sprague-Dawley rat at 1 mg/kg, iv; type: ADME, organism-based; parameters: route intravenous, dose 1 mg/kg; settings: in vivo; procedure, shortened: as §2
[15] = AUClast in Sprague-Dawley rat at 1 mg/kg, iv; type: ADME, organism-based; parameters: route intravenous, time 0 - last, dose 1 mg/kg; settings: in vivo; procedure, shortened: as §2
[16] = Toxicity in Sprague-Dawley rat assessed as adverse effect at 1 mg/kg, iv; type: organism-based; settings: in vivo
Procedure, shortened: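 Fed Sprague–Dawley rats (n = 3) received one 1 mg/kg iv dose; adverse effects were recorded during the pharmacokinetic study.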

## CN(C)c1nccc(-c2cnn3ncccc23)n1
[1]
  microsomal CLint: 242 µL/min/mg
[2]
  microsomal CLint: 231 µL/min/mg
[3]
  solubility thermodynamic: 100 µg/mL (≈ 416 µM)
[4]
  Activity: 2.7%
[5]
  Activity: 94%
[6]
  Kd: 61 nM
[7]
  Kd: 70 nM
[8]
  Kd: 1200 nM
[9]
  Kd: 1800 nM
[10]
  Kd: 1800 nM
[11]
  Kd: 10000 nM
[12]
  t1/2: 12 min
[13]
  Tmax: 1.8 min
[14]
  Cmax: 1082.8 ng/mL
[15]
  AUClast: 275.3 ng·h/mL
[16]
  Activity: Non-Toxic
